This is one part of a sample in which hits are shown more often than they occur.
T cruzi HTS = inhibitors of intracellular Trypanosoma cruzi, primary screen, cell-based, plate reader, single point, set 2. actives 4.9% (n = 22,000). activity score (inhibition), % at 5.01 µM. intracellular Trypanosoma cruzi in host cells. AID 651903, 2012; in the data active = activity score above about 55%; inconclusive = no clear call, values can overlap the other calls;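 note: parasites and compound incubated about four days before reading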
INS-1E rescue = protection of INS-1E cells from cytokine death, primary screen, ATP luminescence, single point; INS-1E cytokine-induced death, 48 h; normalised: neutral wells 0, positive control 100; protection from cytokine-induced ATP loss, % at 10 µM; actives 0.1% (n = 20,000);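 active = mean replicate protection from cytokine-induced ATP loss at least 50% and at least 75% of replicates each reaching 50%; inconclusive = meets only one of the two criteria, mean or replicate share; inactive = fails both the mean and replicate share criteria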
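Assay system – rat INS-1E insulinoma cell line · Quantity – 8000 cells per well · Buffer or medium – RPMI without phenol red, 5% FBS · Schedule – 48 h co-treatment, 10 min post-lysis read · Technique – luminescent ATP assay (CellTiter-Glo)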
A1 apoptosis 2 = A1 inhibitors via caspase activation, primary screen, cell-based, luminescence, HTS, two replicates | MEF A1-2A-BIM cells, caspase-Glo luminescence, 3 h; percent of clofoctol response, DMSO zero | caspase activation, % (no concentration beside the values) | 24,000 tested, under 10 active | AID 2465, 2010; in the data active = caspase activation above about 5.9%; inconclusive = no clear call, values can overlap the other calls; inactive = below about 2.2%
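Material: mouse embryonic fibroblasts co-expressing A1 and BIM (A1-2A-BIM), primed for A1 dependence / Quantity: 2500 cells/well / Buffer or medium: RPMI-1640 growth medium with 10% FBS / Doses: 50 nL compound per well, pinned / Schedule: 3 h compound exposure at 37 °C / Signal: Caspase-Glo luminescence (DEVD substrate) / Measure: Caspase-3/7 activation, seen as rise in luminescence signal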
Large screens that a line does not name were inactive.

C[C@@H]1CCCCO[C@H](CN(C)C(=O)CCC(F)(F)F)[C@@H](C)CN([C@H](C)CO)C(=O)c2cc(NS(C)(=O)=O)ccc2O1	none
C[C@H]1CN([C@@H](C)CO)C(=O)c2cccc(NC(=O)CCCCCC(=O)Nc3ccccc3N)c2O[C@H]1CN(C)CC1CCCCC1	none
C[C@H](CO)N1C[C@H](C)[C@H](CN(C)S(C)(=O)=O)Oc2c(NS(=O)(=O)c3ccc(F)cc3)cccc2C1=O	none (no result: A1 apoptosis 2)
C[C@@H]1CN([C@H](C)CO)C(=O)Cc2cc(NC(=O)Nc3ccc(C(F)(F)F)cc3)ccc2O[C@H]1CN(C)S(=O)(=O)c1ccc(Cl)cc1	none (no result: A1 apoptosis 2)
COc1ccc(S(=O)(=O)N(C)C[C@@H]2Oc3ccc(NC(=O)Nc4ccc5c(c4)OCO5)cc3CC(=O)N([C@H](C)CO)C[C@@H]2C)cc1	none
C[C@H]1CN([C@@H](C)CO)C(=O)c2cccc(NC(=O)c3ccncc3)c2O[C@H]1CN(C)C(=O)Nc1ccc(F)cc1	T cruzi HTS 64 (no result: A1 apoptosis 2)
Cc1ccc(S(=O)(=O)N(C)C[C@H]2OCCCC[C@@H](C)Oc3ccc(NS(C)(=O)=O)cc3C(=O)N([C@@H](C)CO)C[C@@H]2C)cc1	none (no result: T cruzi HTS, INS-1E rescue)
Cc1noc(C)c1NC(=O)N(C)C[C@H]1OCCCC[C@@H](C)Oc2ccc(NS(C)(=O)=O)cc2C(=O)N([C@H](C)CO)C[C@@H]1C	none
C[C@H]1CCCCO[C@@H](CN(C)C)[C@@H](C)CN([C@@H](C)CO)C(=O)c2cc(NC(=O)Nc3cccc4ccccc34)ccc2O1	none (no result: T cruzi HTS, INS-1E rescue)
C[C@@H]1CN([C@@H](C)CO)C(=O)c2cc(NS(=O)(=O)c3ccc(F)cc3)ccc2O[C@H]1CN(C)CC1CC1	none (no result: A1 apoptosis 2)
C[C@H](CO)N1C[C@H](C)[C@@H](CN(C)Cc2ccc(C(=O)Nc3ccccc3N)cc2)Oc2c(NS(=O)(=O)c3ccc(Cl)cc3)cccc2C1=O	none (no result: A1 apoptosis 2)
C[C@H](CO)N1C[C@H](C)[C@H](CN(C)Cc2ccccc2)Oc2c(NC(=O)c3ccncc3)cccc2C1=O	T cruzi HTS 81
Cc1noc(C)c1S(=O)(=O)Nc1ccc2c(c1)C(=O)N([C@@H](C)CO)C[C@@H](C)[C@H](CN(C)Cc1ccc3c(c1)OCO3)O2	none (no result: A1 apoptosis 2)
C[C@H]1CN([C@@H](C)CO)C(=O)c2cccc(NC(=O)c3ccc(-c4nccs4)cc3)c2O[C@@H]1CN(C)S(C)(=O)=O	none
C[C@H]1CN([C@@H](C)CO)C(=O)Cc2cc(NC(=O)Nc3ccc(C(F)(F)F)cc3)ccc2O[C@@H]1CN(C)CC1CC1	none
C[C@@H]1CN([C@@H](C)CO)C(=O)c2cccc(NC(=O)Nc3ccc(C(F)(F)F)cc3)c2O[C@H]1CN(C)Cc1ccc(C(=O)Nc2ccccc2N)cc1	T cruzi HTS inconclusive
C[C@@H]1CN([C@H](C)CO)C(=O)Cc2cc(NC(=O)Cc3cn(C)c4ccccc34)ccc2O[C@H]1CN(C)Cc1ccc(Oc2ccccc2)cc1	T cruzi HTS 78 (no result: A1 apoptosis 2)
C[C@@H]1CN([C@@H](C)CO)C(=O)c2cccc(NC(=O)CCCCCC(=O)Nc3ccccc3N)c2O[C@H]1CN(C)S(=O)(=O)c1ccc(Cl)cc1	none (no result: A1 apoptosis 2)
Cc1noc(C)c1S(=O)(=O)Nc1ccc2c(c1)C(=O)N([C@@H](C)CO)C[C@H](C)[C@H](CN(C)Cc1ccc(Cl)c(Cl)c1)O2	T cruzi HTS 62
C[C@@H]1CN([C@H](C)CO)C(=O)Cc2cc(NC(=O)Nc3ccc4c(c3)OCO4)ccc2O[C@@H]1CN(C)Cc1ccc(-c2ccccc2)cc1	T cruzi HTS 62
C[C@H](CO)N1C[C@H](C)[C@H](CN(C)Cc2ccc(C(=O)Nc3ccccc3N)cc2)Oc2ccc(NC(=O)Nc3ccc(C(F)(F)F)cc3)cc2C1=O	none
C[C@H]1CN([C@@H](C)CO)C(=O)Cc2cc(NS(=O)(=O)c3ccc(Cl)cc3)ccc2O[C@@H]1CN(C)Cc1ccc(C(F)(F)F)cc1	T cruzi HTS 72 (no result: A1 apoptosis 2)
Cc1noc(C)c1S(=O)(=O)Nc1ccc2c(c1)CC(=O)N([C@@H](C)CO)C[C@H](C)[C@H](CN(C)Cc1ccc(C(F)(F)F)cc1)O2	none (no result: A1 apoptosis 2)
C[C@@H]1CN([C@H](C)CO)C(=O)Cc2cc(NC(=O)Cc3ccccc3)ccc2O[C@H]1CN(C)Cc1ccc(C(F)(F)F)cc1	T cruzi HTS 70
C[C@@H]1CN([C@@H](C)CO)C(=O)Cc2cc(NC(=O)C3CCCCC3)ccc2O[C@@H]1CN(C)Cc1ccc(C(F)(F)F)cc1	none
Cc1ccc(S(=O)(=O)Nc2ccc3c(c2)C(=O)N([C@@H](C)CO)C[C@H](C)[C@@H](CN(C)S(=O)(=O)c2ccc(Cl)cc2)OCCCC[C@@H](C)O3)cc1	none (no result: T cruzi HTS, INS-1E rescue)
Cc1ccc(S(=O)(=O)N(C)C[C@H]2Oc3ccc(NC(=O)Nc4ccc(C(F)(F)F)cc4)cc3CC(=O)N([C@@H](C)CO)C[C@H]2C)cc1	T cruzi HTS 58
C[C@@H]1CN([C@H](C)CO)C(=O)Cc2cc(NS(=O)(=O)c3ccc(Cl)cc3)ccc2O[C@@H]1CN(C)Cc1ccc(C(F)(F)F)cc1	none
C[C@H]1CN([C@@H](C)CO)C(=O)Cc2cc(NS(=O)(=O)c3ccc(F)cc3)ccc2O[C@@H]1CN(C)Cc1ccc(-c2ccccc2)cc1	T cruzi HTS 71
O=C(CCCCCC(=O)N/N=C/c1ccc(OCCO)cc1)NO	none (no result: T cruzi HTS, INS-1E rescue)
Cc1ccc(S(=O)(=O)N(C)C[C@@H]2OCCCC[C@@H](C)Oc3ccc(NS(=O)(=O)c4c(C)noc4C)cc3C(=O)N([C@@H](C)CO)C[C@H]2C)cc1	none (no result: T cruzi HTS, INS-1E rescue)
C[C@H]1CN([C@@H](C)CO)C(=O)c2cccc(NC(=O)c3ccncc3)c2O[C@@H]1CN(C)Cc1ccccc1	T cruzi HTS 81 (no result: A1 apoptosis 2)
C[C@@H]1CCCCO[C@H](CN(C)Cc2ccc(Cl)c(Cl)c2)[C@@H](C)CN([C@H](C)CO)C(=O)c2cc(NC(=O)c3ccccc3)ccc2O1	none
C[C@@H]1CN([C@H](C)CO)C(=O)Cc2cc(NC(=O)Nc3ccc(C(F)(F)F)cc3)ccc2O[C@H]1CN(C)Cc1ccccc1	T cruzi HTS 73 (no result: A1 apoptosis 2)
Cc1noc(C)c1S(=O)(=O)Nc1ccc2c(c1)CC(=O)N([C@@H](C)CO)C[C@H](C)[C@H](CN(C)Cc1ccc(Cl)c(Cl)c1)O2	none (no result: A1 apoptosis 2)
C[C@H]1CN([C@@H](C)CO)C(=O)Cc2cc(NS(=O)(=O)c3ccc(Cl)cc3)ccc2O[C@H]1CN(C)Cc1ccc(C(=O)Nc2ccccc2N)cc1	T cruzi HTS 66
C[C@H](CO)N1C[C@H](C)[C@H](CN(C)S(C)(=O)=O)Oc2ccc(NC(=O)c3ccncc3)cc2C1=O	none (no result: A1 apoptosis 2)
Cc1noc(C)c1S(=O)(=O)Nc1ccc2c(c1)CC(=O)N([C@@H](C)CO)C[C@H](C)[C@@H](CN(C)CC1CCCCC1)O2	none (no result: A1 apoptosis 2)
C[C@H](CO)N1C[C@H](C)[C@H](CN(C)S(=O)(=O)c2ccc(Cl)cc2)Oc2ccc(NC(=O)Cc3cn(C)c4ccccc34)cc2C1=O	none
C[C@H](CO)N1C[C@H](C)[C@H](CN(C)Cc2ccc(Oc3ccccc3)cc2)Oc2ccc(NC(=O)CCN3CCOCC3)cc2C1=O	none (no result: A1 apoptosis 2)
COc1ccc(CN(C)C[C@@H]2Oc3ccc(NS(=O)(=O)c4ccc(OC)cc4)cc3C(=O)N([C@@H](C)CO)C[C@H]2C)cc1	none
